From ChEMBL document CHEMBL1240482, “Synthesis and antiproliferative evaluation of certain indeno[1,2-c]quinoline derivatives. Part 2” (J Med Chem, 2010)
Calls of active or inactive are those of the source. The rule behind the calls is not given here.

Experiments:
[1] = Inhibition of human topoisomerase 2 assessed as decrease in pBR322 mobility on agarose gel by electrophoresis
Procedure, shortened: (§1)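 Enzyme preincubated with compound before DNA addition; reaction run 30 min at 37 °C and stopped with SDS. Products resolved on 1% agarose, stained with ethidium bromide, quantified by densitometry.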

[2] = target: T1, DNA topoisomerase 1 (Homo sapiens) (UniProt P11387); assay: Inhibition of human topoisomerase 1 assessed as decrease in pBR322 mobility on agarose gel at 10 uM by electrophoresis; procedure, shortened: as §1
T1 sequence (whole entry): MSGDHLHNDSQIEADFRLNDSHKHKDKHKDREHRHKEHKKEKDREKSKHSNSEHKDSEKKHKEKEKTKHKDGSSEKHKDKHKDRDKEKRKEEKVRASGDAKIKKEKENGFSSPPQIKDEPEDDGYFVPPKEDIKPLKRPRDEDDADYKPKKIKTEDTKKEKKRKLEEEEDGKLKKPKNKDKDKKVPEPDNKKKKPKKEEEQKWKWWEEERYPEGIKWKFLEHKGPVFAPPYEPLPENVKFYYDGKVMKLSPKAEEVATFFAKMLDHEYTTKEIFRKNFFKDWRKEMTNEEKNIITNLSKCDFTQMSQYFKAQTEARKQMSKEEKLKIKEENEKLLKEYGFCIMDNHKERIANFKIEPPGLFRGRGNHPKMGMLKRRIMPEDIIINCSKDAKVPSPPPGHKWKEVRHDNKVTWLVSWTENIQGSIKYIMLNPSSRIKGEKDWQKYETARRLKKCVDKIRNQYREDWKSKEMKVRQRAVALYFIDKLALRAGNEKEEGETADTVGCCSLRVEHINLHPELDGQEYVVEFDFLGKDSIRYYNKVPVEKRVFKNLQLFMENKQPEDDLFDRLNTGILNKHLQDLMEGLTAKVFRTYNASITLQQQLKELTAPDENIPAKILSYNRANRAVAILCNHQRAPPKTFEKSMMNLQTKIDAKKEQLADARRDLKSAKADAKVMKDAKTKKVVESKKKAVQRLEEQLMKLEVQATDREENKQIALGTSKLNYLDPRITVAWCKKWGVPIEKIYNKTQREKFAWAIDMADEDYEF

Homo sapiens = species: Homo sapiens; assay: Inhibition of human topoisomerase 2 assessed as decrease in pBR322 mobility on agarose gel at 10 uM by electrophoresis; procedure, shortened: as §1
HeLa [3] = assay: Cytotoxicity against human HeLa cells after 48 hrs by MTT assay; type: functional
Procedure, shortened: (§2)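 Cells grown in DMEM with 10% FBS at 37 °C and 5% CO2, seeded at 5 × 10^3 per well and allowed 24 h before drug. Serial dilutions from DMSO stocks applied for 48 h. MTT (2 mg/mL in PBS) added for 2 h, formazan dissolved in DMSO, absorbance read at 570 nm. GI50 interpolated by linear regression from at least three points in the 20-80% range; three independent experiments.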

PC-3 = assay: Cytotoxicity against human PC3 cells after 48 hrs by MTT assay; type: functional; conditions: PC-3, 48 h; procedure, shortened: as §2
[4] = Cytotoxicity against human Detroit 551 cells after 48 hrs by MTT assay; type: cell-based; procedure, shortened: as §2
SAS [5] = assay: Selectivity index, ratio of IC50 for human Detroit 551 cells to IC50 for human SAS cells; type: functional
Detroit 551 [6] = assay: Selectivity index, ratio of IC50 for human Detroit 551 cells to IC50 for human PC3 cells; type: functional
SAS [7] = assay: Cytotoxicity against human SAS cells after 48 hrs by MTT assay; type: functional; procedure, shortened: as §2
DNA topoisomerase 1 = target: T2, DNA topoisomerase 1 (Homo sapiens, UniProt P11387); assay: Inhibition of human topoisomerase 1 assessed as decrease in pBR322 mobility on agarose gel by electrophoresis; procedure, shortened: as §1
T2 sequence (P11387 whole entry): T1 sequence (whole entry)

Detroit 551 [8] = assay: Selectivity index, ratio of IC50 for human Detroit 551 cells to IC50 for human SKHep cells; type: functional
[9] = Cytotoxicity against human BT-483 cells after 48 hrs by MTT assay; type: functional; conditions: BT-483, 48 h; procedure, shortened: as §2
Detroit 551 [10] = assay: Selectivity index, ratio of IC50 for human Detroit 551 cells to IC50 for human BT-483 cells; type: functional
[11] = Cytotoxicity against human SKHep cells after 48 hrs by MTT assay; type: functional; procedure, shortened: as §2
HeLa [12] = assay: Selectivity index, ratio of IC50 for human Detroit 551 cells to IC50 for human HeLa cells; type: functional
A549 = assay: Cytotoxicity against human A549 cells after 48 hrs by MTT assay; type: functional; conditions: A549, 48 h; procedure, shortened: as §2
Detroit 551 [13] = assay: Selectivity index, ratio of IC50 for human Detroit 551 cells to IC50 for human A549 cells; type: functional
Nucleic Acid = assay: Binding affinity to pBR322; type: nucleic-acid assay; conditions: Escherichia coli

| Compound | IC50 [1] [µM] | inhibition [2] [%] | inhibition (Homo sapiens) [%] | GI50 (HeLa [3]; read-out: pGI50 (converted)) [µM] | GI50 (PC-3) [µM] | GI50 at 48 h [4] [µM] | RatioGI50 (SAS [5]) | RatioGI50 (Detroit 551 [6]) | GI50 (SAS [7]) [µM] | IC50 (DNA topoisomerase 1) [µM] | RatioGI50 (Detroit 551 [8]) | GI50 [9] [µM] | RatioGI50 (Detroit 551 [10]) | GI50 [11] [µM] | GI50 (HeLa [3]; read-out: GI50) [µM] | RatioGI50 (HeLa [12]) | GI50 (A549) [µM] | RatioGI50 (Detroit 551 [13]) | Activity (Nucleic Acid) |
| --- | --- | --- | --- | --- | --- | --- | --- | --- | --- | --- | --- | --- | --- | --- | --- | --- | --- | --- | --- |
| COc1cccc2c1C(=O)c1c(O)c3c(c(O)c1C2=O)C[C@@](O)(C(=O)CO)C[C@@H]3O[C@H]1C[C@H](N)[C@H](O)[C@H](C)O1 [DOXORUBICIN] | 1.9 | 35 | 85 |  |  |  |  |  |  |  |  |  |  |  |  |  |  |  |  |
| COc1ccc2c(c1)/C(=N\O)c1c-2c(N2CCNCC2)nc2ccccc12 |  |  |  | 2.34 |  |  |  |  |  |  |  |  |  |  |  |  |  |  |  |
| COc1ccc2c(c1)/C(=N\OCCCN(C)C)c1c-2cnc2ccccc12 | 13.2 | 5 | 75 | 1.12 | 5.65 | 3.45 | 0.57 | 0.61 | 6.1 | 40 | 3.22 | 0.93 | 3.71 | 1.07 | 1.11 | 3.11 | 1.83 | 1.89 |  |
| CC[C@@]1(O)C(=O)OCc2c1cc1n(c2=O)Cc2cc3ccccc3nc2-1 [CAMPTOTHECIN] | > 100 |  | 0 |  |  | 0.99 |  |  |  |  |  | 1.03 |  |  | 0.08 |  |  |  |  |
| COc1ccc2c(c1)/C(=N\OCCN1CCOCC1)c1c-2c(O)nc2ccccc12 | > 100 | 0 | 0 | 5.01 | 13.6 |  |  |  | 16.5 | > 100 |  | 6.04 |  | 10.4 | 5.02 |  | > 30 |  |  |
| COc1ccc2c(c1)/C(=N\O)c1c-2cnc2ccccc12 |  |  |  | 11.5 | > 30 |  |  |  | > 30 |  |  | > 30 |  | 8.42 | 11.4 |  | > 30 |  |  |
| COc1ccc2c(c1)/C(=N\OCCN1CCCCC1)c1c-2c(O)nc2ccccc12 | > 100 | 0 | 0 | 0.832 | 5.74 |  | 1.39 | 1.31 | 5.39 |  | 1.75 | 1.59 | 4.72 | 4.28 | 0.84 | 8.93 | 6.95 | 1.08 | Active |
| COc1ccc2c(c1)/C(=N\OCCCN(C)C)c1c-2c(=O)[nH]c2ccccc12 |  |  |  |  |  | 2.09 |  |  |  | > 100 |  |  |  |  |  |  |  |  |  |
| COc1ccc2c(c1)/C(=N\OCCN1CCOCC1)c1c-2cnc2ccccc12 | > 100 | 0 | 0 | 17 | 7.81 |  |  |  | 15.7 | > 100 |  | 10.2 |  | 20.8 | 16.9 |  | 28.2 |  |  |
| COc1ccc2c(c1)/C(=N\OCCN1CCCCC1)c1c-2c(N2CCNCC2)nc2ccccc12 | 8 | 45 | 68 | 0.776 |  | 2.3 | 0.4 | 0.41 |  | 11.5 | 1.46 | 4.03 | 0.57 |  |  | 2.95 |  | 2.64 | Active |
| COc1ccc2c(c1)/C(=N\OCCN1CCCCC1)c1c-2c(=O)[nH]c2ccccc12 |  |  |  |  |  | 7.5 |  |  |  | > 100 |  |  |  |  |  |  |  |  |  |
| COc1ccc2c(c1)/C(=N\OCCCN(C)C)c1c-2c(N2CCNCC2)nc2ccccc12 | 4.05 | 70 | 88 | 0.372 |  | 2.77 | 0.56 | 0.52 |  | 6.6 | 0.94 | 1.37 | 2.02 |  |  | 7.49 |  | 7.29 | Active |
| COc1ccc2c(c1)/C(=N\OCCN1CCOCC1)c1c-2c(N2CCNCC2)nc2ccccc12 | 5.97 | 40 | 100 | 0.776 | 6.47 | 2.6 | 0.38 | 0.4 | 6.93 | 13 | 2.65 | 3.75 | 0.69 | 0.98 | 0.78 | 3.33 | 2.2 | 1.18 |  |
| COc1ccc2c(c1)C(=O)c1c-2cnc2ccccc12 | > 100 | 0 | 0 | 17.4 | > 30 |  |  |  | > 30 | > 100 |  | > 30 |  | > 30 | 17.2 |  | 13.5 |  |  |
| COc1ccc2c(c1)/C(=N\OCCCN(C)C)c1c-2c(O)nc2ccccc12 | 7.14 | 3 | 77 | 0.2 | 4.35 |  | 0.67 | 0.48 | 3.1 |  | 2.79 | 1.29 | 1.62 | 0.75 | 0.2 | 10.45 | 0.63 | 3.32 | Active |
